# This is a sample that favours compounds with a hit; in the whole collection about 2.5% have one here.
# NSD2 HMT inh: NSD2 (human) methyltransferase inhibition | O96028 | NSD2 peptide methylation, AlphaScreen, 120 min | inhibition, % at 12.5 µM | 0.54% of 310,000 active
# SR-BI HDL uptake: blocks mouse SR-BI lipid uptake from DiI-HDL; Q61009; ldlA[mSR-BI] CHO cells, DiI-HDL uptake fluorescence, 3 h; inhibition, % at 12.5 µM; 0.96% of 320,000 active;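 active = mean replicate inhibition of at least 70% and a set share of replicates each scoring 70 or more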;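 also: 0% = median of neutral control wells and 100% = median of positive control wells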
# dFosB act: enhances mouse delta FosB homodimer DNA binding | P13346 | activation, % at 25 µM | purified delta FosB, TAMRA-CDK5 oligo fluorescence polarization; percent of positive-control signal above neutral wells | 0.99% of 340,000 active;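 active = mean activation above about 17%, with every replicate also reaching it, limit read from the data, passing the limit was not always enough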
# Target sequence (P13346 whole entry, looked up): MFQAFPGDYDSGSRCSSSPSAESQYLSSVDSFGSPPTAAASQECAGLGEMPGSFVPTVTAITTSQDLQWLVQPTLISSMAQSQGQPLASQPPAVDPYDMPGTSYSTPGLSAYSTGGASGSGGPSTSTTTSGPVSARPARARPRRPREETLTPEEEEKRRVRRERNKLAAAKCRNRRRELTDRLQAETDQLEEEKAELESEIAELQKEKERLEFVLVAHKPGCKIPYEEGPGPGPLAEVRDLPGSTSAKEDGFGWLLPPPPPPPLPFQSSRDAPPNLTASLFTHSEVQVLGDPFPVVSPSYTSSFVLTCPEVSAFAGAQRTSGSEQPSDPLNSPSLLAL
# DYRK1A inh: Dyrk1A (rat) kinase inhibition | Q63470 | ADP-Glo luminescence, NFATc1 peptide | inhibition, % at 12.5 µM | 0.43% of 310,000 active | AID 504441;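 also: plate controls were vehicle with enzyme for no effect and no enzyme for full effect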
# SR-BI uptake up: SR-BI HDL lipid transfer activation; activation, % at 12.5 µM; 0.096% of 320,000 active; AID 504775; CHO ldlA[mSR-BI] cells, DiI-HDL uptake fluorescence, 3 h; 100 = double the neutral-control signal;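 active = mean replicate activation of at least 60% and every replicate at or above 60%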;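 also: 0% = median plate neutral-control signal and 100% = twice that signal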
#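 Assay system: CHO ldlA[mSR-BI] cells, LDL receptor-null, SR-BI overexpressing; medium: Ham's F12 with 0.5% BSA, HEPES 25 mM, pH 7.4; also added: DiI-HDL 10 µg/mL; timing: 3 h uptake period with compound, 37 °C; signal: DiI fluorescence, bottom read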
# CDK5 p35 inh: blocks human CDK5/p35 kinase activity; Q00535+Q15078; Recombinant CDK5/p35, ADP-Glo luminescence, 60 min; inhibition, % at 10 µM; 0.01% of 330,000 active; AID 488839;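 active = highest replicate inhibition of at least 50% and at least 75% of replicates reaching 50%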;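 also: plate controls were DMSO neutral control for no effect and GW8510 at 10 µM for full effect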
# DiI quencher: DiI fluorescence quenching in cell-free counter-screen; AID 540326; AC50, µM (highest dose often 35 µM), without a hit: top-dose activity change, negative = quenching; shares compounds with SR-BI HDL uptake; 20% of 470 active; cell-free DiI-HDL fluorescence quenching, 30 min;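 active = quenching, a falling signal, with AC50 below a set limit tied to the top valid dose, actives reach about 32 µM in these data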
# The depositor's hits bear a star; ? = inconclusive; . = no result shown. Rule as the data show it, unless noted: active = inhibition above about 50%; inactive = the rest.
SMILES,NSD2 HMT inh,SR-BI HDL uptake,dFosB act,DYRK1A inh,SR-BI uptake up,CDK5 p35 inh,DiI quencher
O=C(NC1CCCCC1)C(c1ccc2ncccc2c1)N(Cc1ccco1)C(=O)c1ccc2c(c1)OCCO2 (centres undefined),.,-14,-13,-3,14,2,-2%
O=C(c1ccc(S(=O)(=O)NCc2ccco2)cc1)N1CCN(Cc2ccccc2F)CC1,5,68,0,.,-68,-1,-5%
O=C(c1noc2c1CSc1ccccc1-2)N1CCN(c2ccc(Cl)cc2)CC1,7,-6,1,.,6,.,.
COc1ccc([C@H]2CC(=O)C=C(c3cccc4c3sc3ccccc34)C2)cc1OC,.,96*,6,-2,-96,-4,3%
COc1ccc(OCC(O)Cn2c(Nc3cccc(C)c3)nc3c2c(=O)n(C)c(=O)n3C)cc1 (centres undefined),-2,77*,-1,-10,-77,0,-10%
Nc1cc(=O)[nH]c(SCC(=O)Nc2cc(S(=O)(=O)N3CCOCC3)ccc2Cl)n1,-2,3,-6,-7,-3,1,.
O=C(c1ccccc1)C1CC=CCC1C(=O)c1ccccc1 (centres undefined),-2,26,-1,9,-26,-2,.
CCC(C)NC(=O)Cn1cc(S(=O)(=O)N2CCN(c3ccccc3F)CC2)c2ccccc2c1=O (centres undefined),0,87*,-6,-2,-87,1,4%
Cc1cc(C(=O)C(C)OC(=O)C2=NNC(=O)CC2)c(C)n1-c1ccc(OC(F)F)cc1 (centres undefined),0,82*,-1,13,-82,0,-2%
O=C1CC(SC(=Nc2ccccc2)Nc2ccccc2)C(=O)N1c1ccc(Cl)c(Cl)c1 (centres undefined),-4,31,6,1,-31,1,.
Cc1cccc(N2CCN(C(=O)COc3ccc4c(C)cc(=O)oc4c3C)CC2)c1C,-3,?,-7,1,-71,0,4%
COc1cc2c(C#CCCCO)c(-c3ccsc3)oc(=O)c2cc1OC,.,?,-2,2,-73,-1,-3%
COCCN(Cc1cn(C)nc1-c1ccc(Oc2ccccc2)cc1)C(C)C,1,82*,-11,8,-82,0,-4%
Cc1ccc(C(=O)c2cc([N+](=O)[O-])ccc2N2CCOCC2)cc1C,8,34,-6,-3,-34,0,.
O=C(CSc1cn(CCNC(=O)c2cccs2)c2ccccc12)NCC1CCCO1 (centres undefined),.,3,4,1,-3,1,-3%
Cc1ccc(S(=O)(=O)N2CCC(C(=O)NNC(=O)c3cccnc3)CC2)cc1,0,-4,-7,.,4,2,-1%
CCN1/C(=C\C=C2\C(=O)N(C)C(=S)N2C)Sc2ccccc21,2,?,12,-3,-74,1,.
CCCCCCCCOC(=O)CCc1c(C)[nH]c(=S)[nH]c1=O,-1,80*,-3,6,-80,1,-2%
CCOC(=O)C1CCCN(S(=O)(=O)c2c(C)noc2C)C1 (centres undefined),-2,-21,3,-5,21,2,.
Cc1ccc2nc3c(c(C(=O)OCC(=O)N(C)C4CCS(=O)(=O)C4)c2c1)CCCC3 (centres undefined),-1,74*,-13,17,-74,0,-1%
CC[C@H](C)[C@H](NC(=O)c1ccc(Cl)cc1)C(=O)OCC(=O)c1ccc2c(c1)NC(=O)CO2,-4,86*,2,6,-86,2,2%
Cc1ccc(C)c(N2CCN(CCCNC(=O)Cn3c(=O)c4cccn4c4cccnc43)CC2)c1,1,?,-16,-9,-70,0,-3%
CNc1nc(-c2ccc3c(c2)CCN3C(=O)c2ccc(F)cc2)cs1,1,40,-1,-40,-40,0,-16%
O=C(NCCN1CCCC1)c1ccccc1Cl,-1,-16,5,2,16,1,.

# Assay outcomes from PubChem.
